Hits are enriched below; roughly 2.2% of the tested compounds scored in any of these assays.
DNMT1 block: human DNMT1 methyltransferase inhibitors, primary screen, biochemical, molecular beacon, fluorescence, HinP1I cleavage, uHTS. inhibition (reported as % activation of signal), % at 10 µM. DNA (cytosine-5)-methyltransferase 1 (Homo sapiens), P26358. AID 588458, 2011. hit rate 0.83% among 360,000; in the data active = inhibition above about 50%
Target sequence (P26358 504-1616 limits assumed): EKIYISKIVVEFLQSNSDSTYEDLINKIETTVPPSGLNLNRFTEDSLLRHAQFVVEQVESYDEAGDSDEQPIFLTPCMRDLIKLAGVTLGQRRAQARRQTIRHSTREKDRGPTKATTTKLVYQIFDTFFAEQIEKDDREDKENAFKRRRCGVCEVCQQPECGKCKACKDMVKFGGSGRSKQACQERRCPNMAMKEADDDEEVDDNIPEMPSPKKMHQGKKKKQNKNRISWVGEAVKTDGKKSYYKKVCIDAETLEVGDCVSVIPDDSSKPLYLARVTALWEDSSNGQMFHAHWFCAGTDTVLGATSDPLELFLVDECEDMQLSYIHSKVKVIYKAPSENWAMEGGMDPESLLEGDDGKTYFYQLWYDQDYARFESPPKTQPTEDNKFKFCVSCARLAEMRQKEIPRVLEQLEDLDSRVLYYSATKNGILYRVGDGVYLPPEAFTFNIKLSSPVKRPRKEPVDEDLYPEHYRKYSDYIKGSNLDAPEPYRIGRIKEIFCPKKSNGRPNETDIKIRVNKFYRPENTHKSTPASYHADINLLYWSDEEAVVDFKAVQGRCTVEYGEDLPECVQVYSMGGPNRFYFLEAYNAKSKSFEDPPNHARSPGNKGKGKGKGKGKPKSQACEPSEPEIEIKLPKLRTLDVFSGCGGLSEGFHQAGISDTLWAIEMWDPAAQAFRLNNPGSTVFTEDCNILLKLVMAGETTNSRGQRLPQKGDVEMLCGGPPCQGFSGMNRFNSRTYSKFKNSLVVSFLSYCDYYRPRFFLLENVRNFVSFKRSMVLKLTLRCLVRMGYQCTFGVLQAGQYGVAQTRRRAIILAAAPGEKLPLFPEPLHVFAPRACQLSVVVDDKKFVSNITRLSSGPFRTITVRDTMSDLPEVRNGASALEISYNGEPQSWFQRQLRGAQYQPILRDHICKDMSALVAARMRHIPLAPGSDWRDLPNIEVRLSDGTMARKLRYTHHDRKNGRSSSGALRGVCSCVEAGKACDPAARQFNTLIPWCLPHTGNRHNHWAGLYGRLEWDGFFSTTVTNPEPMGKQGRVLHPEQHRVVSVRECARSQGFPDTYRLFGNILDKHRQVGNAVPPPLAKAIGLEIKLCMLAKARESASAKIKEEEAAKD
SUMO1 PPI mod: modulators of SUMO1 protein-protein interactions, primary screen, biochemical, uHTS | Small ubiquitin-related modifier 1 (Homo sapiens), P63165 | SUMO1 binding to a labelled peptide, TR-FRET, 1 h | inhibition, % at 20 µM | hit rate 0.33% among 360,000 | AID 602429, 2012; in the data active = inhibition above about 37%
STEP inh: STEP phosphatase inhibitors, primary screen, biochemical, fluorescence intensity, uHTS; Tyrosine-protein phosphatase non-receptor type 5 (Homo sapiens), P54829; recombinant STEP, OMFP fluorogenic substrate; inhibition, % at 20 µM; hit rate 0.25% among 360,000; AID 588621, 2011;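 active = inhibition at 20 µM, scaled per plate between control wells, above about 37%, limit read from the data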;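 note: 0% = DMSO with enzyme and substrate and 100% = substrate only without enzyme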
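System: STEP (striatal-enriched tyrosine phosphatase) enzyme, cell-free; medium: Bis-Tris pH 6.0 buffer with DTT, detergent; dosing: 20 µM, 1% DMSO; times: reaction 20 min, ambient temperature; detection: fluorescence, 480/540 nm; read-out basis: normalized % inhibition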
GRK2 inh: compounds blocking aptamer binding on GRK2 – biochemical, human GRK2, bead flow cytometry, HTS, primary screen | Beta-adrenergic receptor kinase 1 (Homo sapiens), P25098 | FAM-aptamer displacement from GRK2 | inhibition of aptamer binding, % at 10 µM | hit rate 0.59% among 330,000 | AID 488847, 2010;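 active = inhibition of aptamer binding above 40%, roughly 3 SD of noise, on plates passing a quality check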;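 note: median bead fluorescence of bound FAM aptamer so fluorescent compounds give negative values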
LMPTP inh: LMPTP phosphatase inhibitors, primary screen, biochemical, fluorescence intensity, uHTS; Low molecular weight phosphotyrosine protein phosphatase (Homo sapiens), P24666; recombinant LMPTP-A, OMFP fluorogenic substrate; inhibition, % at 20 µM; hit rate 0.22% among 360,000; AID 651560, 2012;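 active = compounds that cut the enzyme signal by at least half of the control window in the single-dose screen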;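 note: plate controls were DMSO wells with enzyme plus substrate for no effect and substrate without enzyme for full effect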
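Assay system: LMPTP-A phosphatase enzyme | Input: 0.625 nM enzyme | Also added: Fluorogenic phosphatase substrate OMFP at 400 µM final | Compound dosing: One test concentration per compound, 20 µM, with 3% DMSO overall | Schedule: 50 min enzyme reaction at room temperature, protected from light | Signal: Fluorescence intensity | Benchmarks: no-enzyme and uninhibited controls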
Scp-1 inhibitor: Scp-1 phosphatase inhibitors, primary screen, biochemical, colorimetric, uHTS; hit rate 0.88% among 340,000; inhibition, % at 20 µM; Recombinant Scp1, phosphopeptide, malachite green phosphate absorbance; AID 493091, 2011;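 active = inhibition above about 50% at 20 µM, limit read from the data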;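 note: plate controls were DMSO wells with enzyme for no effect and wells lacking enzyme for full effect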
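Test system: SCP-1 phosphatase catalytic domain, residues 76-261; measured by: colorimetric phosphate reagent with accelerator and stabiliser, absorbance at 630 nm; timing: enzyme reaction 45 min at room temperature, colour 5 min, stabilisation 30 min; also added: Phosphorylated 17-residue peptide substrate; compound dosing: one concentration, 20 µM, with 1.0% DMSO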
Scp1 confirm: Scp-1 phosphatase inhibitors, retest, confirmation, biochemical, colorimetric, single concentration; shares compounds with Scp-1 inhibitor; recombinant SCP-1 catalytic domain, phosphate release, malachite green absorbance; inhibition, % at 20 µM; hit rate 61% among 2,500; AID 540281, 2011;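 note: plate controls were DMSO with enzyme for no effect and buffer wells lacking enzyme for full effect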
Scp-1 MG ctr: colorimetric readout interference by compounds, confirmation, artefact control for Scp-1 inhibitor project, biochemical, single concentration; shares compounds with Scp-1 inhibitor; Colorimetric interference counterscreen, malachite green absorbance 630 nm; apparent inhibition (interference), % at 20 µM; 2,500 tested, under 10 active; AID 540313, 2011;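 note: compounds added after enzyme reaction finished so only phosphate colour detection is probed; plate controls were DMSO wells with completed Scp-1 reaction for no effect and substrate wells lacking enzyme for full effect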
Scp1 DSF: Scp-1 binding by thermal shift, confirmation, orthogonal assay for Scp-1 inhibitor project, biophysical, differential scanning fluorimetry; shares compounds with Scp-1 inhibitor; Recombinant SCP1, Sypro Orange thermal shift Tm; thermal shift relative to vanadate control, % at 40 µM; hit rate 25% among 1,500;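 active = substances whose mean melting-temperature shift, as a percentage of the reference inhibitor's shift, reaches about 5.3%, limit read from the data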;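 note: 0% = Tm of DMSO wells and 100% = Tm with sodium orthovanadate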
* = called active by the depositor; / = no result given; ! = not active in a repeat.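 Rule for the calls, unless noted: active = inhibition of at least 30% at 20 µM; inactive = the rest.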

SMILES	DNMT1 block	SUMO1 PPI mod	STEP inh	GRK2 inh	LMPTP inh	Scp-1 inhibitor	Scp1 confirm	Scp-1 MG ctr	others
COc1ccc(CN(C(=O)c2cccc(OC)c2)C2CCS(=O)(=O)C2)cc1 (stereo not drawn)	5.2	-0.6	-1.8	3.0	-1.9	-11.4	/	/
Cc1cc(C)cc(OCCn2nnc3ccccc32)c1	-3.2	4.2	-1.2	6.0	1.4	61.5*	-12.6	-16.2
Cc1c(Cl)cnn1CC(=O)NC1C(=O)N2C(C(=O)O)=C(CSc3nnnn3C)CSC12 (stereo not drawn)	12.1	6.0	8.1	21.0	-0.1	46.8	/	/
Fc1ccc2cnc(-c3ccccc3)c(-c3cc(C(F)(F)F)cc(C(F)(F)F)c3)c2c1	22.9	9.4	3.1	3.0	3.7	58.5*	22.1	-9.0
Cn1c(SCC(=O)c2ccc(O)c(O)c2)nnc1-c1cccs1	9.8	14.7	15.1	6.0	21.3	67.2*	50.4*	-8.7	Scp1 DSF=3.4
O=C1Nc2ccccc2C(=O)N(Cc2ccccc2)C1C(=O)NC1CC1 (stereo not drawn)	/	-2.4	/	/	-2.4	/	/	/
CC1ON=C(c2ccccn2)N(Cc2ccc3c(c2)OCO3)C1=O (stereo not drawn)	0.9	3.9	4.8	/	-1.7	/	/	/
COC(=O)c1c(NC(=O)c2nc3nc(C)cc(C(F)F)n3n2)sc2c1CCC2	-3.1	-19.3	1.9	3.0	1.9	-1.3	/	/
COc1ccccc1N(C)S(=O)(=O)c1ccc(C(=O)N(C)Cc2cccc(F)c2)cc1	-6.9	3.2	-1.9	/	-1.1	/	/	/
Nc1nc(N)nc(-c2ccc(Cl)c(Cl)c2)n1	-6.6	0.1	-3.5	7.0	-0.8	-4.4	/	/
O=c1[nH][nH]c2c1[C@H](c1ccc(F)cc1)O[C@H](CCC(F)(F)F)C2	/	3.3	/	/	-1.3	/	/	/
COc1ccc(CN2C(=O)C(CC(=O)NCCc3ccccn3)CC(C(=O)N3CCCCCC3)=C2C)cc1 (stereo not drawn)	/	-0.5	/	/	-0.9	/	/	/
C[C@@H]1CN([C@@H](C)CO)S(=O)(=O)c2ccc(Br)cc2O[C@H]1CN(C)C(=O)c1cccc(F)c1	-0.4	4.6	1.6	/	-1.5	/	/	/
O=C(O)/C=C/c1cnc2ccccc2c1	1.5	-3.7	0.1	0.0	-0.3	55.3*	10.3	-13.1
O=C(CSc1nc2ccccc2c(=O)n1-c1ccccc1)NCC1CCCO1 (stereo not drawn)	0.9	0.8	-2.3	0.0	-1.9	91.8*	-4.0	-12.3
CCOc1ccc(CCNC(=O)/C=C/c2ccco2)cc1OCC	3.7	-11.9	0.8	6.0	-1.6	67.3*	-9.0	-20.8
CC1C(=O)N(Cc2cn(CCC3OCCO3)nn2)CCS(=O)(=O)N1Cc1ccc(-c2ccc(Cl)c(Cl)c2)cc1 (stereo not drawn)	-13.4	6.7	-0.1	/	1.6	/	/	/
O=C(CSc1nnnn1-c1ccccc1)Nc1nsc(-c2ccccc2)n1	-0.9	1.0	0.1	0.0	-0.1	0.8	/	/
CCNc1nc(NCC)n2c(SCC(=O)Nc3cccc(Cl)c3)nnc2n1	18.4	12.8	2.2	39.0	0.0	53.8*	50.1*	-14.0	Scp1 DSF=-11.9
Cc1cnn(-c2cc(N/N=C/c3ccccc3Cl)ncn2)c1	45.7	-1.0	8.7	0.0	0.8	7.1	/	/
CCNC(=S)NNC(=O)c1csc2c1CCC(C)C2 (stereo not drawn)	-1.5	-2.1	-1.5	0.0	-0.1	5.1	/	/
Cc1noc(C)c1NC(=O)N(C)C[C@H]1Oc2ccc(NC(=O)Nc3ccccc3)cc2C(=O)N([C@H](C)CO)C[C@@H]1C	8.0	0.7	-3.2	1.0	-2.2	65.0*	0.8	-10.4
COc1ccc(-c2cc(C(=O)NCc3ccc(C(F)(F)F)cc3)[nH]n2)c(C)c1	-1.1	6.0	-0.9	/	4.1	/	/	/
O=S1(=O)CC(N2CCN(CCO)CC2)CN1Cc1cn(Cc2ccccc2C(F)(F)F)nn1 (stereo not drawn)	4.6	-0.6	0.2	/	-3.0	/	/	/
O=C(Nc1nc2ccsc2c(=O)s1)c1ccc(F)cc1	12.0	0.9	97.6*	/	64.8*	95.7*	51.0*	-9.5	Scp1 DSF=-6.4
SMILES	DNMT1 block	SUMO1 PPI mod	STEP inh	GRK2 inh	LMPTP inh	Scp-1 inhibitor	Scp1 confirm	Scp-1 MG ctr	others
O=C(CN1C(=O)S/C(=C/c2cccn2-c2ccc(O)cc2)C1=O)N1CCCC1	-2.5	-14.7	0.8	0.0	0.3	-1.4	/	/
COC(=O)c1ccc(-c2c(-c3ccccc3)ncc3cc(F)ccc23)cc1	2.3	1.1	-2.0	0.0	2.3	52.9*	-5.6	-4.3
COC(=O)[C@H]1C[C@H](O)CN1S(=O)(=O)c1ccc(Br)cc1F	7.0	2.9	-2.9	0.0	-0.7	53.3*	-14.8	-16.2
CCOC(=O)Cn1c(=NC(=O)c2sc3ccccc3c2Cl)sc2cc(S(N)(=O)=O)ccc21	36.5	3.2	14.4	0.0	57.8*	66.9*	75.2*	-11.8	Scp1 DSF=7.9*
CN(Cc1ccccc1)C(=O)[C@@H]1CCCN1C(=O)OC(C)(C)C	/	-0.5	/	/	-1.7	/	/	/
Cc1ccc(NC(=O)CN2CC(C)SC2=NC2CCCCC2)cc1 (stereo not drawn)	-3.0	-5.0	-2.6	0.0	0.0	78.7*!	-18.8	-18.4
CCCCn1c(-c2ccco2)nc2oc3ccccc3c(=O)c2c1=O	0.4	-22.8	-3.7	0.0	0.3	62.0*	0.5	-10.7
CC(C)(C)c1ccc(SC2=C[C@@]3(O)CC[C@@H](O)[C@@](Sc4ccc(C(C)(C)C)cc4)(C2=O)[C@H]3O)cc1	/	-2.8	/	/	2.9	/	/	/
COc1ccc(-c2noc(CCC(=O)N3CCN(c4ccccc4Br)CC3)n2)cc1	-5.3	-3.4	2.6	0.0	4.4	53.6*	-12.2	-8.4
COc1ccccc1CNC(=O)c1cnccn1	12.8	1.6	-2.3	1.0	0.4	55.9*	56.9*	-11.2	Scp1 DSF=-0.2
